This is an account of results in publication PMC4714923 (Biochemistry, 2015).

The target of one assay is T1, FKBP51 (Homo sapiens, UniProt Q13451).
T1 sequence (Q13451 1-457): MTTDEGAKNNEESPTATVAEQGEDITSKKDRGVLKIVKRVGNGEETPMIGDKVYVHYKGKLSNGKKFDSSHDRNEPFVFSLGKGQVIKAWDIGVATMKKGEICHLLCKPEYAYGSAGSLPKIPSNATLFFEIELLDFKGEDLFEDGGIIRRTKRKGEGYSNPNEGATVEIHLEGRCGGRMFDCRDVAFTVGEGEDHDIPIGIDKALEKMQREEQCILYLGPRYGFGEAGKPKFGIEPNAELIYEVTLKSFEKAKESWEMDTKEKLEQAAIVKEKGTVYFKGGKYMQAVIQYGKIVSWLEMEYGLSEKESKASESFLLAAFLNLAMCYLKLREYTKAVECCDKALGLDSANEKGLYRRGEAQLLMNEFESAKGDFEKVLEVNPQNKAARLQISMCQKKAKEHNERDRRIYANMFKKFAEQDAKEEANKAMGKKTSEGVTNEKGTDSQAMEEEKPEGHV
As to the kind of experiment: FP binding of C-terminal Hsp70/90 tracers to FKBP51. Particulars: pH 7.4, full-length FKBP51.

The next assay deals with T2, FKBP52 (Homo sapiens, UniProt Q02790).
T2 sequence (Q02790 1-459): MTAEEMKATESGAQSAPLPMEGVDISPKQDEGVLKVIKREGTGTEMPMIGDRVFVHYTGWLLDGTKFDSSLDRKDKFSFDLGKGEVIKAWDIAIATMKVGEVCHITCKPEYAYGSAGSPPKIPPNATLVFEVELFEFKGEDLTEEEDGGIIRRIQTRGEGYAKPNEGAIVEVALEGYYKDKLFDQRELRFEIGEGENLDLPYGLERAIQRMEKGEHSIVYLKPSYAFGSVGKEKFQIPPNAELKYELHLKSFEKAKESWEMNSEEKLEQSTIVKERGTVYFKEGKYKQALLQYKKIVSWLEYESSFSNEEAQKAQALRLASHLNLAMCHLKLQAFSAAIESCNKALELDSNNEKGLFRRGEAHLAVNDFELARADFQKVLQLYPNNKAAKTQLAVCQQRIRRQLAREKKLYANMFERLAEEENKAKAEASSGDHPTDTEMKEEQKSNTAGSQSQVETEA
Briefly: FP binding of C-terminal Hsp70/90 tracers to FKBP52. As to conditions: pH 7.4, full-length FKBP52. Put shortly:
(§1)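 Full-length human protein, made in E. coli BL21(DE3) and Ni-NTA purified (DnaJC7 kept its His-tag; Hop and FKBP52 were TEV-cleaved and gel-filtered). Twofold dilutions (0–125 μM final) with 20 nM N-terminal 5-Fam-aminohexanoyl C-terminal Hsp70/90 peptide in 50 mM HEPES, 75 mM NaCl, 0.001% Triton X-100, pH 7.4. 30 min at RT, dark. FP (ex 485/em 530 nm) isotherms. ≥2 runs in triplicate, mean ± SEM.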

The next assay deals with T3, CHIP (Homo sapiens, UniProt Q9UNE7).
T3 sequence (Q9UNE7 1-303): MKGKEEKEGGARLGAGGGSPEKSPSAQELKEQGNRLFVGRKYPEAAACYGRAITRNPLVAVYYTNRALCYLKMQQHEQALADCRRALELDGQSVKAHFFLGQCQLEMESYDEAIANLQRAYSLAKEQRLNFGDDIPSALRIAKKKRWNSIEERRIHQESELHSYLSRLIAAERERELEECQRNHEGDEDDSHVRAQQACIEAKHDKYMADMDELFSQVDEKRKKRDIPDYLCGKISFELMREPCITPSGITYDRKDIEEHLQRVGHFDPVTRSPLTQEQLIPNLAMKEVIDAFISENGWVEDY
Briefly: FP binding of C-terminal Hsp70/90 tracers to CHIP. As to conditions: pH 7.4, full-length CHIP.

In a further assay the target is Hop (Homo sapiens, UniProt P31948). Briefly: FP binding of C-terminal Hsp70/90 tracers to Hop. Put shortly:
as §1

A further assay deals with T4, DnaJC7 (Homo sapiens, UniProt Q99615).
T4 sequence (Q99615 1-494): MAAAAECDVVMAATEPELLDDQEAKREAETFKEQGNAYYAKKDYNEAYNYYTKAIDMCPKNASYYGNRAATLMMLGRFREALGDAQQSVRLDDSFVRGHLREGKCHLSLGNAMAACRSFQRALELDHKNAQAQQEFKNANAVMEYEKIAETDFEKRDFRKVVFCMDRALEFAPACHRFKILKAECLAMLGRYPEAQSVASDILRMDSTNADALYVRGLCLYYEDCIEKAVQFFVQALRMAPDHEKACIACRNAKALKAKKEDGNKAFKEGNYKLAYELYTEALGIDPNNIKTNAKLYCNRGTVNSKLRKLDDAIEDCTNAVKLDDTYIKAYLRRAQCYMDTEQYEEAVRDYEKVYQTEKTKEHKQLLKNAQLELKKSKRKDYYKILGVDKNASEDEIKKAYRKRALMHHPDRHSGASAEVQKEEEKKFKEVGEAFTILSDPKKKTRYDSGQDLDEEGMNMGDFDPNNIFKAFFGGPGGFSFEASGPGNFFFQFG
As to the kind of experiment: FP binding of C-terminal Hsp70/90 tracers to DnaJC7. As to conditions: pH 7.4, full-length DnaJC7. The method, boiled down:
as §1

Chain of Hop (P31948 whole entry): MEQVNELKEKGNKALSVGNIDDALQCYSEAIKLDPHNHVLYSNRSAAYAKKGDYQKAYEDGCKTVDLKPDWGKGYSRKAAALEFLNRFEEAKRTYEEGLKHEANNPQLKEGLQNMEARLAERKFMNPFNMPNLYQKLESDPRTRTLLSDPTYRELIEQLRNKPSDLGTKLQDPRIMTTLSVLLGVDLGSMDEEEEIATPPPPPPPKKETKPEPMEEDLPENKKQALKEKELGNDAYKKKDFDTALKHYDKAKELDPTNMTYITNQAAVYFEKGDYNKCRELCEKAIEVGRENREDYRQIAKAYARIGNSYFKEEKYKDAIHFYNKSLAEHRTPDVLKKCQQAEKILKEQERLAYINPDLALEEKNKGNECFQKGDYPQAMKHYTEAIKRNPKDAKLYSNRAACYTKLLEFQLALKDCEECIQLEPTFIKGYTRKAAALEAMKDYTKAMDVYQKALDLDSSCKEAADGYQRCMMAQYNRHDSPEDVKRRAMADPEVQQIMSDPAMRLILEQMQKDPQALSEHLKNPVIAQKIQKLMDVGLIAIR

On to Fam-DDTERMEEVD, for which the “binding to FKBP51 (in words)” value at FKBP51 is reported as “unaffected”. For the same substance, the “binding to FKBP52 (in words)” value at FKBP52 is reported as “unaffected”. Further, the “decrease in affinity versus wt tracer” value at CHIP is given as “more than 8 fold”. For the same substance, at Hop (pH 7.4, pseudophosphorylated tracer), the “enhanced binding versus wt tracer” value was ~ 2 fold. The “binding to DnaJC7 (in words)” value at DnaJC7 is “unaffected”.
In the case of Fam-DVEEM, on FKBP51, the “binding to FKBP51 (in words)” value is “no affinity”. For the same substance, on FKBP52, the “binding to FKBP52 (in words)” value is “no affinity”. In addition, the “binding to CHIP (in words)” value at CHIP is reported as “no affinity”. Further, the “binding to Hop (in words)” value on Hop (pH 7.4, full-length Hop) is listed as “no affinity”. For the same substance, the “binding to DnaJC7 (in words)” value on DnaJC7 is given as “no affinity”.
